This is an account of results in ChEMBL document CHEMBL3091288, “Fluorine Scanning by Nonselective Fluorination: Enhancing Raf/MEK Inhibition while Keeping Physicochemical Properties” (ACS Med Chem Lett, 2013).

Converted amounts (≈) assume the structure as drawn. Bounds are passed on as bounds.

The nature of series [1]: AUC (0 to 24 hrs) in BALB-nu/nu mouse at 100 mg/kg, po by LC-MS/MS analysis. The series is classed as ADME, organism-based. Also on record: time < 24 hr, dose 100 mg/kg, route oral. Conditions: plasma. The method in brief:
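Mice received a single oral dose of 100 mg/kg, formulated as a solution in 5% DMSO, 5% Cremophor EL, 15% PEG400, 15% HPCD and 60% water. Plasma exposure was evaluated over 24 h.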

Series [2] can be described thus: Permeability of the compound at pH 6.5 by PAMPA. Conditions: read-out: permeability. Type of series: ADME.
For a further series, the system named is Liver microsome. In words: Clearance in human liver microsomes at 5 uM by LC-MS/MS analysis. Type of series: ADME.
Series [3] in a line: Solubility of the compound in fasted state simulated intestinal fluid measured after overnight incubation by UV-HPLC analysis. Type of series: ADME.
For series [4], the target named is RAF proto-oncogene serine/threonine-protein kinase (Homo sapiens, UniProt P04049). In words: Inhibition of C-Raf (unknown origin) assessed as phosphorylation of MEK1 after 45 mins by TR-FRET assay.
RAF proto-oncogene serine/threonine-protein kinase, sequence (P04049 whole entry): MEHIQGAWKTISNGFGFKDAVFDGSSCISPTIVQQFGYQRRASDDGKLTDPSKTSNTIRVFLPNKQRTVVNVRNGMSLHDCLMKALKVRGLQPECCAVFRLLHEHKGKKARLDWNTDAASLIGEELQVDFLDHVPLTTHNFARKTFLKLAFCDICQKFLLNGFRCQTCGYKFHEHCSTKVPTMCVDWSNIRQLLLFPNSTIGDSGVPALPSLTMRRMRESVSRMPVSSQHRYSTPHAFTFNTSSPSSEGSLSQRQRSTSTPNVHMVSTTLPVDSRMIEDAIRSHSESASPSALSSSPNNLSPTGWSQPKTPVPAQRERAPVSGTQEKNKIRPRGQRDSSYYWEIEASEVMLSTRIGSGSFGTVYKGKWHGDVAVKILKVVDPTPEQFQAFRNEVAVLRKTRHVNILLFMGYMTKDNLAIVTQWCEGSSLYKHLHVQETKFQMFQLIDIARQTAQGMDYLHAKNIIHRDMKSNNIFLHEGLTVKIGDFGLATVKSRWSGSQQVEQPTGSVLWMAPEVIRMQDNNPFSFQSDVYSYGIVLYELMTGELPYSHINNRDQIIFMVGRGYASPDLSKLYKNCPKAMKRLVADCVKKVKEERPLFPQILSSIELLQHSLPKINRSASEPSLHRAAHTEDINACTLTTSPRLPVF
Series [5] concerns the target Dual specificity mitogen-activated protein kinase kinase 1 (Homo sapiens, UniProt Q02750). In words: Inhibition of MEK1 (unknown origin) assessed as phosphorylation of Erk2 preincubated for 30 mins followed by FAM-Erktide addition measured after 60 mins by IMAP fluorescence polarization assay.
The test system of a further series is HCT-116. In words: Antiproliferative activity against human HCT116 cells assessed as cell viability after 96 hrs by cell counting kit-8 assay. The series is classed as functional, cell-based. Conditions: HCT-116, 96 h.

Dual specificity mitogen-activated protein kinase kinase 1, sequence (Q02750 whole entry): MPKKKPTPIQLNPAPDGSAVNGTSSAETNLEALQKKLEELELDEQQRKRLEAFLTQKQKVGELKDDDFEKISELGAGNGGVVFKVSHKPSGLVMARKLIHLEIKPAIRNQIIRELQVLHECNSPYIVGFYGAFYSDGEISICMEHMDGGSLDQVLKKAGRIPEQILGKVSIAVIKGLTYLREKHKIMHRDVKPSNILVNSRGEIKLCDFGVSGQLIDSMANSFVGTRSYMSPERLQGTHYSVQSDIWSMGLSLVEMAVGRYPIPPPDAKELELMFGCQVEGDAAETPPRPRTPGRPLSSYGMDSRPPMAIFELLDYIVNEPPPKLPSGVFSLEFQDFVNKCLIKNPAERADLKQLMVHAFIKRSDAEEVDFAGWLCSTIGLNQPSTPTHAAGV

Take `CNS(=O)(=O)[N-]c1cccc(Cc2c(C)c3ccc(Oc4nccs4)cc3oc2=O)c1F.[Na+]`: the AUC(0-t) at 24 h in series [1] was determined as 366 µM·h.

In series [1], `CNS(=O)(=O)[N-]c1cccc(Cc2c(C)c3ccc(Oc4nccs4)cc3oc2=O)c1.[Na+]` showed an AUC(0-t) at 24 h of 190 µM·h.

In series [1], `CNS(=O)(=O)[N-]c1cccc(Cc2c(C)c3ccc(OC(=O)N(C)C)cc3oc2=O)c1F.[Na+]` showed an AUC(0-t) at 24 h of 70 µM·h.

Consider `CNS(=O)(=O)[N-]c1cccc(Cc2c(C)c3ccc(OC(=O)N(C)C)cc3oc2=O)c1.[Na+]`, for which the AUC(0-t) at 24 h in series [1] was 78 µM·h.

Consider `Cc1c(Cc2cccc([N-]S(N)(=O)=O)c2)c(=O)oc2cc(OC(=O)N(C)C)ccc12.[Na+]`, for which, in series [1], the AUC(0-t) at 24 h is 104 µM·h.

`CNS(=O)(=O)Nc1cccc(Cc2c(C)c3ccc(Oc4nccs4)cc3oc2=O)c1F`: in series [2], the Papp was 3 ×10⁻⁶ cm/s. The CLH in the series on Liver microsome stood at 9 µL/min/mg. This compound also returned a solubility in series [3] of 15 µg/mL (≈ 31.5 µM). For the same compound, the IC50 stood at 63 nM in series [4], 26 nM in series [5] and 11 nM in the series with HCT-116.

`CNS(=O)(=O)Nc1cccc(Cc2c(C)c3ccc(Oc4ncccn4)cc3oc2=O)c1C`: in series [3], the solubility is below 4 µg/mL. Moreover, the IC50 in series [4] came out at 3600 nM; in series [5] it was 4200 nM; with HCT-116, 330 nM.

Regarding `CNS(=O)(=O)Nc1cccc(Cc2c(C)c3cc(I)c(OC(=O)N(C)C)cc3oc2=O)c1`, in series [1], the AUC(0-t) at 24 h was 16 µM·h. In the series on Liver microsome, the CLH is 33 µL/min/mg. In series [3], this compound registered a solubility of 8 µg/mL (≈ 14 µM). Moreover, the half-inhibitory concentration (IC50) in series [4] was 25 nM; in series [5], 5 nM; in the series on HCT-116 it was 8 nM.

In series [1], `CNS(=O)(=O)Nc1cccc(Cc2c(C)c3cc(C)c(OC(=O)N(C)C)cc3oc2=O)c1` returned an AUC(0-t) at 24 h of 18 µM·h. The same compound gave a CLH in the series with Liver microsome of 17 µL/min/mg. In series [3], this compound came in with a solubility of 11 µg/mL (≈ 23.9 µM). Moreover, the values for the IC50 (in series [4]; in series [5]; in the series on HCT-116) were 78 nM, 29 nM and 22 nM, respectively.

Regarding `C#Cc1cc2c(C)c(Cc3cccc(NS(=O)(=O)NC)c3)c(=O)oc2cc1OC(=O)N(C)C`, the concentration in solution in series [3] (solubility) was 21 µg/mL (≈ 44.7 µM). The IC50 in series [4] was found to be 70 nM; in series [5], 100 nM; in the series with HCT-116 it was 140 nM.

In the case of `CNS(=O)(=O)Nc1cccc(Cc2c(C)c3cc(C#N)c(OC(=O)N(C)C)cc3oc2=O)c1`, the AUC(0-t) at 24 h in series [1] is 39 µM·h. The CLH with Liver microsome was found to be 15 µL/min/mg. This compound also yielded a solubility in series [3] of 40 µg/mL (≈ 85 µM). Moreover, the IC50 came to 55 nM in series [4], 85 nM in series [5] and 24 nM in the series with HCT-116.

As to `Cc1c(Cc2ccc(F)c(NS(N)(=O)=O)c2)c(=O)oc2cc(OC(=O)N(C)C)ccc12`, the Papp in series [2] worked out at 6 ×10⁻⁶ cm/s. The CLH in the series with Liver microsome is 6 µL/min/mg. The compound also displayed a solubility in series [3] of 37 µg/mL (≈ 82.3 µM). In addition, the half-inhibitory concentration (IC50) in series [4] was determined as 1100 nM; in series [5], 44 nM; in the series with HCT-116, 610 nM.

Turning to `Cc1c(Cc2cccc(NS(N)(=O)=O)c2F)c(=O)oc2cc(OC(=O)N(C)C)ccc12`, the Papp in series [2] was determined as 6 ×10⁻⁶ cm/s. Besides, in the series with Liver microsome, the CLH came to 6 µL/min/mg. In series [3], the concentration in solution (solubility) was 273 µg/mL (≈ 607 µM). Moreover, the IC50 amounted to 13 nM in series [4], 53 nM in series [5] and 18 nM in the series with HCT-116.

With `Cc1c(Cc2cccc(NS(N)(=O)=O)c2)c(=O)oc2c(F)c(OC(=O)N(C)C)ccc12`, the IC50 in series [4] is 120 nM; in series [5], 240 nM; with HCT-116, 140 nM.

In the case of `CNS(=O)(=O)Nc1cccc(Cc2c(C)c3ccc(OC(=O)N(C)C)cc3oc2=O)c1`, in series [2], the Papp amounted to 6 ×10⁻⁶ cm/s. Besides, the CLH in the series with Liver microsome worked out at 20 µL/min/mg. In addition, the solubility in series [3] is 32 µg/mL (≈ 71.8 µM). The IC50 in series [4] came out at 300 nM; in series [5], 110 nM; in the series with HCT-116, 24 nM.

With `CNS(=O)(=O)Nc1cccc(Cc2c(C)c3ccc(OC(=O)N(C)C)cc3oc2=O)c1F`, in series [2], the Papp is 5 ×10⁻⁶ cm/s. This compound came in with a CLH in the series with Liver microsome of 13 µL/min/mg. For the same compound, in series [3], the solubility is 81 µg/mL (≈ 175 µM). The IC50 in series [4] worked out at 8 nM; in series [5] it was 38 nM; in the series on HCT-116, 9 nM.
